Test results taken from ChEMBL document CHEMBL1125163, “Evolution of a series of peptidoleukotriene antagonists: synthesis and structure-activity relationships of 1,6-disubstituted indoles and indazoles” (J Med Chem, 1990).
Each block holds one compound with its values, some of them ahead of it. Active and inactive are the calls of the source. The calls are words filed in the database; no cut-off is given here.

How the values were obtained:
[1] = system: Cysteinyl leukotriene receptor (Cavia porcellus); experiment: Inhibition of the LTE4- induced contraction of guinea pig tracheal spirals at 10 uM.; details: Trachea
Cavia porcellus [2] = species on record: Cavia porcellus; experiment: Percent inhibition of the LTE4- induced contraction of guinea pig tracheal spirals at the concentration of 3.3 uM; type: functional; details: Trachea
Outline: (§1)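 Guinea pig trachea cut into spiral strips, each trachea split into paired sections. Tissue bath at 37 °C in modified Krebs buffer gassed with 95% O2/5% CO2, 2 g resting tension, 60 min stabilization. After reproducible responses to 10 nM LTE4, compound was added for 10 min, then LTE4 challenge repeated. Percent inhibition is the 2nd vs 3rd response, adjusted by subtracting the vehicle-treated paired section. Paired t test, p < 0.05.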

Cavia porcellus [3] = species on record: Cavia porcellus; experiment: Percent inhibition of the LTE4- induced contraction of guinea pig tracheal spirals at the concentration of 1 uM; type: functional; details: Trachea
Outline: as §1

[4] = system: Cysteinyl leukotriene receptor (Cavia porcellus); experiment: Inhibition of the LTE4- induced contraction of guinea pig tracheal spirals at 10 uM; Not significant.; details: Trachea
Cavia porcellus [5] = species on record: Cavia porcellus; experiment: Percent inhibition of the LTE4- induced contraction of guinea pig tracheal spirals at concentration of 10 uM; Not significant; type: functional; details: Trachea
Outline: as §1

Cavia porcellus [6] = species on record: Cavia porcellus; experiment: Percent inhibition of the LTE4- induced contraction of guinea pig tracheal spirals at the concentration of 1.0 uM; type: functional; details: Trachea
Outline: as §1

Cavia porcellus [7] = species on record: Cavia porcellus; experiment: Percent inhibition of the LTE4- induced contraction of guinea pig tracheal spirals at the concentration of 0.33 uM; type: functional; details: Trachea
Outline: as §1

[8] = Selectivity ratio of the compound; type: functional
[9] = pKB value of the compound
Outline: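 Guinea pig tracheal strips at 37 °C in Krebs buffer. Cumulative LTE4 concentration-response curves were built in log increments, with responses expressed as % of the maximum to 30 µM carbachol. Antagonist was incubated 30 min before the curve, with vehicle on paired controls. EC50 came from linear regression. KB = [antagonist]/(dose ratio − 1) by the Furchgott method. One curve per tissue.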

Cavia porcellus [10] = species on record: Cavia porcellus; experiment: Percent inhibition of the LTE4- induced contraction of guinea pig tracheal spirals at the concentration of 0.1 uM; type: functional; details: Trachea
Outline: as §1

Cavia porcellus [11] = species on record: Cavia porcellus; experiment: Percent inhibition of the BaCl2 - induced contraction of guinea pig tracheal spirals at concentration of 100 uM; type: functional; details: Trachea
Outline: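 Guinea pig tracheal strips contracted with barium chloride. Compound was tested at 100 µM, and the read-out is percent inhibition of the BaCl2-induced contraction.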

Cavia porcellus [12] = species on record: Cavia porcellus; experiment: Percent inhibition of the LTE4- induced contraction of guinea pig tracheal spirals at the concentration of 5 uM; type: functional; details: Trachea
Outline: as §1

Cavia porcellus [13] = species on record: Cavia porcellus; experiment: Percent inhibition of the LTE4- induced contraction of guinea pig tracheal spirals at the concentration of 0 uM; Not significant; type: functional; details: Trachea
Outline: as §1

Compound: CCCCOC(=O)Nc1ccc2cn(Cc3ccc(C(=O)O)cc3OC)nc2c1
inhibition [1]: 50%

Compound: COc1cc(C(=O)O)ccc1Cn1ccc2ccc(NC(=O)OC(C)(C)C)cc21
inhibition at 3.3 µM (Cavia porcellus [2]): 10%

Compound: CCCCNC(=O)Nc1ccc2ccn(Cc3ccc(C(=O)O)cc3OC)c2c1
inhibition at 1 µM (Cavia porcellus [3]): 39%

Compound: COc1cc(C(=O)O)ccc1Cn1ccc2ccc(NC(=O)NC3CCCC3)cc21
inhibition at 1 µM (Cavia porcellus [3]): 73%

Compound: CCCCCC(=O)Nc1cccc2cnn(Cc3ccc(C(=O)O)cc3OC)c12
inhibition (Cavia porcellus [5]): inactive

Compound: COc1cc(C(=O)O)ccc1Cn1ccc2ccc(NC(=O)C3CCCC3)cc21
inhibition at 1 µM (Cavia porcellus [3]): 58%

Compound: CCCCCC(=O)Nc1ccc2nn(Cc3ccccc3C(=O)O)cc2c1
inhibition [1]: 13%

Compound: CCC(C(=O)Nc1ccc2ccn(Cc3ccc(C(=O)O)cc3OC)c2c1)c1ccccc1 (configuration not stated)
inhibition at 1 µM (Cavia porcellus [3]): 65%

Compound: CCCCCCOC(=O)Nc1ccc2ccn(Cc3ccc(C(=O)O)cc3OC)c2c1
inhibition at 1 µM (Cavia porcellus [6]): 30%

Compound: CCC(C(=O)Nc1ccc2ccn(Cc3ccc(C(=O)O)cc3OC)c2c1)C1CCCCC1 (configuration not stated)
inhibition at 0.33 µM (Cavia porcellus [7]): 18%

Compound: COc1cc(C(=O)O)ccc1Cn1ccc2ccc(NC(=O)Nc3ccccc3C(F)(F)F)cc21
inhibition [1]: 42%

Compound: CCCCCC(=O)Nc1ccc2c(cnn2Cc2ccccc2C(=O)O)c1
inhibition [4]: inactive

Compound: COc1cc(C(=O)O)ccc1Cn1ccc2ccc(NC(=O)NC3CCCCC3)cc21
inhibition at 3.3 µM (Cavia porcellus [2]): 34%

Compound: CCCCCC(=O)Nc1ccc2cnn(Cc3ccccc3C(=O)O)c2c1
inhibition [4]: inactive

Compound: CCC(C(=O)Nc1ccc2cn(Cc3ccc(C(=O)O)cc3OC)nc2c1)c1ccccc1 (configuration not stated)
inhibition [1]: 22%

Compound: COc1cc(C(=O)O)ccc1Cn1ccc2ccc(NC(=O)C(C)c3ccccc3)cc21 (configuration not stated)
inhibition at 3.3 µM (Cavia porcellus [2]): 59%

Compound: CCCCC(CC)C(=O)Nc1ccc2ccn(Cc3ccc(C(=O)O)cc3OC)c2c1 (configuration not stated)
inhibition at 1 µM (Cavia porcellus [3]): 59%

Compound: COc1cc(C(=O)O)ccc1Cn1ccc2ccc(NC(=O)OC3CCOC3)cc21 (configuration not stated)
inhibition at 3.3 µM (Cavia porcellus [2]): 70%

Compound: CCCCCC(=O)Nc1ccc2c(cnn2Cc2ccc(C(=O)O)cc2)c1
inhibition [4]: inactive

Compound: CCCCCCNC(=O)Nc1ccc2ccn(Cc3ccc(C(=O)O)cc3OC)c2c1
inhibition at 3.3 µM (Cavia porcellus [2]): 51%

Compound: CCCc1c(OCc2ccc(C(=O)O)cc2OC)ccc(C(C)=O)c1O
inhibition at 1 µM (Cavia porcellus [3]): 38% | Selectivity ratio [8]: 50 | pKB [9]: 6.4

Compound: COc1cc(C(=O)O)ccc1Cn1ccc2ccc(NC(=O)OC3CCC3)cc21
inhibition at 0.1 µM (Cavia porcellus [10]): 27%

Compound: COc1cc(C(=O)O)ccc1Cn1ncc2ccc(NC(=O)CC3CCCC3)cc21
inhibition at 0.1 µM (Cavia porcellus [10]): 83%

Compound: COc1cc(C(=O)O)ccc1Cn1ccc2ccc(NC(=O)OC3CC=CCC3)cc21 (configuration not stated)
inhibition at 1 µM (Cavia porcellus [6]): 47%

Compound: COc1cc(C(=O)O)ccc1Cn1ccc2ccc(NC(=O)CC3CCCC3)cc21
inhibition at 0.1 µM (Cavia porcellus [10]): 34%

Compound: COc1cc(C(=O)O)ccc1Cn1ncc2ccc(NC(=O)OC3CCCC3)cc21
inhibition at 100 µM (Cavia porcellus [11]): 44% | inhibition at 0.1 µM (Cavia porcellus [10]): 65%

Compound: COc1cc(C(=O)O)ccc1Cn1ccc2ccc(NC(=O)C(c3ccccc3)C3CCCC3)cc21 (configuration not stated)
inhibition at 1 µM (Cavia porcellus [6]): 27%

Compound: CCCCCC(=O)Nc1ccc2nn(Cc3ccc(C(=O)O)cc3)cc2c1
inhibition [4]: inactive

Compound: COc1cc(C(=O)O)ccc1Cn1ccc2ccc(NC(=O)Cc3ccccc3)cc21
inhibition at 5 µM (Cavia porcellus [12]): 71%

Compound: COc1cc(C(=O)O)ccc1Cn1ccc2ccc(NC(=O)OC(C)C)cc21
inhibition at 0.33 µM (Cavia porcellus [7]): 24%

Compound: COc1cc(C(=O)O)ccc1Cn1ccc2ccc(NC(=O)CC3CCCCC3)cc21
inhibition at 0.33 µM (Cavia porcellus [7]): 53%

Compound: COc1cc(C(=O)O)ccc1Cn1ccc2ccc(NC(C)=O)cc21
inhibition (Cavia porcellus [13]): inactive

Compound: C/C=C/C=C/C(=O)Nc1ccc2ccn(Cc3ccc(C(=O)O)cc3OC)c2c1
inhibition at 5 µM (Cavia porcellus [12]): 28%

Compound: CCCCCC(=O)Nc1ccc2cnn(Cc3ccc(C(=O)O)cc3)c2c1
inhibition [1]: 62%

Compound: COc1cc(C(=O)O)ccc1Cn1ccc2ccc(NS(=O)(=O)Cc3ccccc3)cc21
inhibition [4]: inactive

Compound: CCCC(=O)Nc1ccc2ccn(Cc3ccc(C(=O)O)cc3OC)c2c1
inhibition at 5 µM (Cavia porcellus [12]): 42%

Compound: COc1cc(C(=O)O)ccc1Cn1ccc2ccc(NC(=O)C(OC)c3ccccc3)cc21 (configuration not stated)
inhibition at 3.3 µM (Cavia porcellus [2]): 52%

Compound: COc1cc(C(=O)O)ccc1Cn1ccc2ccc(NC(=O)NC(C)(C)C)cc21
inhibition at 3.3 µM (Cavia porcellus [2]): 24%

Compound: CCC(CC)OC(=O)Nc1ccc2ccn(Cc3ccc(C(=O)O)cc3OC)c2c1
inhibition at 0.33 µM (Cavia porcellus [7]): 31%

Compound: CCCCCC(=O)Nc1ccc2cn(Cc3ccc(C(=O)O)cc3)nc2c1
inhibition [4]: inactive

Compound: CCCC(C(=O)Nc1ccc2ccn(Cc3ccc(C(=O)O)cc3OC)c2c1)C1CCCC1 (configuration not stated)
inhibition at 1 µM (Cavia porcellus [6]): 62%

Compound: COc1cc(C(=O)O)ccc1Cn1ccc2ccc(NC(=O)C(C)(C)c3ccccc3)cc21
inhibition at 3.3 µM (Cavia porcellus [2]): 23%

Compound: COc1cc(C(=O)O)ccc1Cn1ccc2ccc(NC(=O)Cc3ccc4ccccc4c3)cc21
inhibition [4]: inactive

Compound: COc1cc(C(=O)O)ccc1Cn1ccc2ccc(NC(=O)C(c3ccccc3)c3ccccc3)cc21
inhibition at 3.3 µM (Cavia porcellus [2]): 38%

Compound: CCCCCCCC(=O)Nc1ccc2ccn(Cc3ccc(C(=O)O)cc3OC)c2c1
inhibition at 5 µM (Cavia porcellus [12]): 53%

Compound: COc1cc(C(=O)O)ccc1Cn1ccc2ccc(NC(=O)Cc3ccc(-c4ccccc4)cc3)cc21
inhibition [4]: inactive

Compound: CCCCCCOc1ccc(COc2ccccc2C(=O)O)cc1
Selectivity ratio [8]: 10 | inhibition at 5 µM (Cavia porcellus [12]): 40% | pKB [9]: 5.1

Compound: CCCCCC(=O)Nc1ccc2cn(Cc3ccccc3C(=O)O)nc2c1
inhibition [4]: inactive

Second part, the compound after the results:

inhibition [1]: 29%
Compound: CCCCCC(=O)Nc1cccc2c1ccn2Cc1ccc(C(=O)O)cc1OC

inhibition [1]: 52%
Compound: CCCCCCNc1ccc2ccn(Cc3ccc(C(=O)O)cc3OC)c2c1

inhibition [4]: inactive
Compound: COc1cc(C(=O)O)ccc1Cn1ccc2ccc(NC(=O)CCCCCNC(C)=O)cc21

inhibition [4]: inactive
Compound: COc1cc(C(=O)O)ccc1Cn1ccc2ccc(NC(=O)CCCC(C)=O)cc21

inhibition [4]: inactive
Compound: CCCCN(C)C(=O)Nc1ccc2ccn(Cc3ccc(C(=O)O)cc3OC)c2c1

inhibition [4]: inactive
Compound: COC(=O)Nc1ccc2ccn(Cc3ccc(C(=O)O)cc3OC)c2c1

inhibition [1]: 29%
Compound: COc1cc(C(=O)O)ccc1Cn1ccc2ccc(NC(=O)Cc3ccc(C)cc3)cc21

inhibition [1]: 19%
Compound: CCN(CC)C(=O)Nc1ccc2ccn(Cc3ccc(C(=O)O)cc3OC)c2c1

inhibition [1]: 18%
Compound: CCCC/N=C(\S)Nc1ccc2ccn(Cc3ccc(C(=O)O)cc3OC)c2c1

inhibition [4]: inactive
Compound: COc1cc(C(=O)O)ccc1Cn1ccc2ccc(NC(=O)Cc3ccc(OC)c(OC)c3)cc21

inhibition [1]: 77%
Compound: COc1cc(C(=O)O)ccc1Cn1ccc2ccc(NC(=O)Cc3cccs3)cc21

inhibition [1]: 57%
Compound: COc1cc(C(=O)O)ccc1Cn1ccc2ccc(NC(=O)NCc3ccccc3)cc21

inhibition [4]: inactive
Compound: CCCCCCCCCC(=O)Nc1ccc2ccn(Cc3ccc(C(=O)O)cc3OC)c2c1

inhibition [4]: inactive
Compound: COc1cc(C(=O)O)ccc1Cn1ccc2ccc(NC(=O)CCCCCCC(=O)O)cc21

inhibition [1]: 14%
Compound: COc1cc(C(=O)O)ccc1Cn1ccc2ccc(NC(=O)c3ccccc3)cc21

inhibition [4]: inactive
Compound: COc1cc(C(=O)O)ccc1Cn1ccc2ccc(NC(=O)Nc3ccccc3)cc21

inhibition [1]: 62%
Compound: COc1cc(C(=O)O)ccc1Cn1ccc2ccc(NC(=O)CCc3ccccc3)cc21

inhibition [1]: 73%
Compound: COc1cc(C(=O)O)ccc1Cn1ccc2ccc(NC(=O)CCCc3ccccc3)cc21

inhibition [1]: 44%
Compound: COc1cc(C(=O)O)ccc1Cn1ccc2ccc(NC(=O)Cc3ccc(Cl)cc3)cc21

inhibition [1]: 34%
Compound: CCCCC(C(=O)Nc1ccc2ccn(Cc3ccc(C(=O)O)cc3OC)c2c1)c1ccccc1 (configuration not stated)

inhibition [1]: 47%
Compound: C#CCCC(=O)Nc1ccc2ccn(Cc3ccc(C(=O)O)cc3OC)c2c1

inhibition [1]: 13%
Compound: COc1cc(C(=O)O)ccc1Cn1ccc2ccc(NC(=O)Cc3ccc(C(F)(F)F)cc3)cc21

inhibition [4]: inactive
Compound: CCCCCC(=O)N(C)c1ccc2ccn(Cc3ccc(C(=O)O)cc3OC)c2c1

inhibition [1]: 40%
Compound: COc1cc(C(=O)O)ccc1Cn1ccc2ccc(NC(=O)C(F)(F)C(F)(F)C(F)(F)F)cc21
